Measurements reported in ChEMBL document CHEMBL1135821, “Unique overlap in the prerequisites for thrombin inhibition and oral bioavailability resulting in potent oral antithrombotics” (J Med Chem, 2002).

Tests used:
[1] = Half life value in rat was determined; assay type: ADME, organism-based; conditions: in vivo
In short: (§1)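 Elimination half-life after IV dosing of cannulated rats (275-325 g) or dogs, at least six EDTA plasma samples. Plasma samples diluted in Tris-NaCl pH 7.4, incubated 2 min with 0.5 U/mL human thrombin, then S-2238 added. ΔOD405 taken between 2 and 22 min and read against a calibration of compound spiked in pooled plasma. Fitted by iterative Simplex procedure.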

[2] = Bioavailability in rat; assay type: ADME, organism-based; conditions: in vivo
In short: (§2)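 Rats (275-325 g) with jugular cannula placed under methohexital one day earlier; dogs dosed by both routes with at least 2 weeks wash-out. IV and oral gavage in separate rats. At least six blood samples in EDTA. Plasma anti-IIa activity measured with S-2238 against a compound-spiked plasma calibration. %F = PO AUC divided by dose-normalized mean IV AUC ×100, AUC by trapezium rule.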

Prothrombin [3] = target: T1, Prothrombin (Homo sapiens, UniProt P00734); experiment: Inhibitory activity against thrombin.
[4] = Bioavailability in rat (Wistar); assay type: ADME, organism-based; conditions: in vivo; in short: as §2
[5] = Half life value in wistar rats; assay type: ADME, organism-based; conditions: rat, in vivo; in short: as §1
[6] = Oral bioavailability; assay type: ADME, organism-based; conditions: eutheria, in vivo; in short: as §2
[7] = Half life was reported; assay type: ADME
[8] = Clearance was reported; assay type: ADME, organism-based; conditions: in vivo
[9] = Bioavailability in dog determined; assay type: ADME, organism-based, Canis lupus familiaris; conditions: in vivo; in short: as §2
Prothrombin [10] = target: T1, Prothrombin; experiment: Antithrombotic potency in the Aortic flow model in rats was reported; assay type: functional; conditions: Rattus norvegicus; target entry is the homologue from another species
In short: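 Rats (350-500 g body wt) were weighed. A silk thread (size 4/0, uncoated), knotted twice and protruding 3 mm from a catheter, was introduced via the left common carotid artery and positioned in the aorta. The carotid was clamped and the iliac clamp released. After 10 min of blood circulation, the thread was removed and rinsed, and thrombus weight and length were measured.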

[11] = Half life value determined in dog; assay type: ADME, Canis lupus familiaris; conditions: in vivo; in short: as §1
[12] = Bioavailability in dog; assay type: ADME, organism-based, Canis lupus familiaris; conditions: in vivo; in short: as §2
[13] = Half life value in dog was determined; assay type: ADME, organism-based, Canis lupus familiaris; conditions: in vivo; in short: as §1
[14] = Bioavailability determined in rat; assay type: ADME, organism-based; conditions: in vivo; in short: as §2

Work on NCCCC[C@H](NC(=O)[C@@H]1CC2CCCCC2N1C(=O)[C@@H](CC1CCCCC1)NCC(=O)O)C(=O)C(=O)O (stereo partly drawn) yielded a half-life [1] of 8 min, a bioavailability [2] of 25% and a Ki (Prothrombin [3]) of 0.82 nM.

Work on CC1(C)CCN(C(=O)[C@@H](CC2CCCCC2)NCC(=O)O)[C@@H]1C(=O)N[C@@H](CCCCN)C(=O)C(=O)O yielded a Ki (Prothrombin [3]) of 376 nM.

In the case of COc1ccc2ccc(S(=O)(=O)N[C@@H](CCCCN)C(=O)c3nccs3)cc2c1, the Ki (Prothrombin [3]) is reported as > 1000 nM.

For NCCCC[C@H](NC(=O)[C@@H]1CCCN1C(=O)[C@H](N)CC1CCCCC1)C(=O)c1nccs1, the bioavailability [4] was < 5%, the Ki (Prothrombin [3]) was 3.5 nM and the half-life [5] was 17 min.

CCS(=O)(=O)N[C@H](CC1CCCCC1)C(=O)N1CCC[C@H]1C(=O)N[C@@H](CCCCN)C(=O)c1nccs1 gave a Ki (Prothrombin [3]) of 2 nM.

NC(N)=NCCC[C@@H]1NC(=O)[C@@H]2CCCN2C(=O)[C@@H](NC=O)CNC(=O)/C=C/[C@H](Cc2ccc(O)cc2)NC(=O)[C@@H](Cc2ccccc2)NC(=O)C1=O [CYCLOTHEONAMIDE A] showed a Ki (Prothrombin [3]) of 1 nM.

With NCCCC[C@H](NC(=O)[C@@H]1CCCN1C(=O)[C@@H](CC1CCCCC1)NCC(=O)O)C(=O)c1ncco1 the bioavailability [6] was 28%, the Ki (Prothrombin [3]) was 0.42 nM and the half-life [7] was < 5 min.

For NCCCC[C@H](NC(=O)[C@@H]1CCCN1C(=O)[C@@H](CC1CCCCC1)NCC(=O)O)C(=O)C(=O)O, the bioavailability [6] was 39%, the clearance [8] was 0.417 mL/min and the Ki (Prothrombin [3]) was 0.29 nM. For the same compound, the bioavailability [9] was 24%, the half-life [5] was 19 min and the ED50 (nM min-1 kg-1) (Prothrombin [10]) was 7.5. For the same compound, the half-life [11] was 78 min.

Work on CC(C)OC(=O)C(=O)[C@H](CCCCN)NC(=O)[C@@H]1CCCN1C(=O)[C@@H](CC1CCCCC1)NCC(=O)O yielded a half-life [1] of 58 min, a bioavailability [2] of 32% and a Ki (Prothrombin [3]) of 1.1 nM. It also gave a bioavailability [12] of 71% and a half-life [13] of 108 min.

With NCCCC[C@H](NC(=O)CN(C1CC1)C1Cc2ccccc2C1)C(=O)c1nccs1 the Ki (Prothrombin [3]) was > 1000 nM.

NCCCC[C@H](NC(=O)[C@@H]1C=CCN1C(=O)[C@@H](CC1CCCCC1)NCC(=O)O)C(=O)C(=O)O showed a bioavailability [4] of 37%, a half-life [4] of 32 min and a Ki (Prothrombin [3]) of 0.33 nM. For the same compound, the bioavailability [12] was 68% and the half-life [5] was 22 min.

NCCCC[C@H](NC(=O)[C@@H]1CCN1C(=O)[C@@H](CC1CCCCC1)NCC(=O)O)C(=O)C(=O)O gave a bioavailability [4] of 15%, a Ki (Prothrombin [3]) of 0.5 nM and a bioavailability [12] of 1%. The half-life [5] was 21 min and the half-life [11] was 42 min.

Work on NCCCC[C@H](NC(=O)[C@@H]1CCCN1C(=O)[C@H](CC(=O)O)NS(=O)(=O)Cc1ccccc1)C(=O)C(=O)O yielded a Ki (Prothrombin [3]) of 15 nM.

Work on NCCCC[C@H](NC(=O)[C@@H]1CCCCN1C(=O)[C@@H](CC1CCCCC1)NCC(=O)O)C(=O)C(=O)O yielded a Ki (Prothrombin [3]) of 0.29 nM, a bioavailability [14] of 6% and a half-life [5] of 5 min.

Compound NCCCC[C@H](NC(=O)[C@@H]1CCCN1C(=O)[C@H](N)CC1CCCCC1)C(=O)C(=O)O has a bioavailability [6] of 9%, a Ki (Prothrombin [3]) of 0.14 nM and a half-life [7] of 9 min.

With NC(N)=NCCC[C@H](NC(=O)[C@@H]1CCCN1C(=O)[C@@H](N)Cc1ccccc1)C(=O)c1nccs1 the bioavailability [6] was < 5%, the Ki (Prothrombin [3]) was 0.3 nM and the half-life [7] was 5 min.

With NCCCC[C@H](NC(=O)[C@@H]1CCCN1C(=O)[C@H](N)Cc1ccccc1)C(=O)C(=O)O the Ki (Prothrombin [3]) was 1.4 nM.

NCCCC[C@H](NC(=O)[C@@H]1CCCN1C(=O)[C@H](N)Cc1ccccc1)C(=O)c1nccs1 showed a Ki (Prothrombin [3]) of 146 nM.

NCCCC[C@H](NC(=O)[C@@H]1CCCN1C(=O)CC(c1ccccc1)c1ccccc1)C(=O)c1nccs1 showed a Ki (Prothrombin [3]) of 204 nM.

In the case of COc1ccc2ccc(S(=O)(=O)N[C@@H](CCCCN)C(=O)N3CCC(C)CC3)cc2c1, the Ki (Prothrombin [3]) is reported as > 1000 nM.

Compound CC1CNc2c(cccc2S(=O)(=O)N[C@@H](CCCNC(=N)N)C(=O)N2CC[C@@H](C)C[C@@H]2C(=O)O)C1 (stereo partly drawn) [ARGATROBAN] has a bioavailability [6] of 27%.

NCCCC[C@H](NC(=O)CN(C(=O)[C@@H](CC1CCCCC1)NCC(=O)O)C1CCCC1)C(=O)C(=O)O gave a half-life [1] of 18 min, a bioavailability [2] of 2% and a Ki (Prothrombin [3]) of 0.21 nM.

NCCCC[C@H](NC(=O)[C@@H]1CCCN1C(=O)[C@@H](CC1CCCCC1)NCC(=O)O)C(=O)c1nccs1 gave a bioavailability [6] of 23%, a Ki (Prothrombin [3]) of 2.6 nM and a half-life [7] of 23 min. The ED50 (nM min-1 kg-1) (Prothrombin [10]) was 19.

NCCCC[C@H](NC(=O)CN(C(=O)[C@H](N)CC1CCCCC1)C1CC1)C(=O)c1nccs1 showed a Ki (Prothrombin [3]) of 13 nM.

With NCCCC[C@H](NC(=O)[C@@H]1CCCN1C(=O)[C@@H](CC1CCCCC1)NCC(=O)O)C(=O)C(=O)NCCc1ccccc1 the half-life [1] was 17 min, the bioavailability [2] was 23% and the Ki (Prothrombin [3]) was 0.84 nM.

In the case of O=C(c1nccs1)[C@H](CCCCO)NC(=O)[C@@H]1CCCN1C(=O)CC(c1ccccc1)c1ccccc1, the Ki (Prothrombin [3]) is reported as > 1000 nM.
